# According to ChEMBL document CHEMBL1135165, “Pyrrolidine-5,5-trans-lactams as novel mechanism-based inhibitors of human cytomegalovirus protease. Part 3: potency and plasma stability” (Bioorg Med Chem Lett, 2002):
# Legend:
# [1] = Half life in human plasma was reported; format: ADME, cell-free
# [2] = target: T1, Capsid scaffolding protein (Human cytomegalovirus (strain AD169) (HHV-5) (Human herpesvirus 5), UniProt P16753); experiment: Tested in vitro for inhibitory activity against Protease; set-up: species or system Human betaherpesvirus 5
# T1 sequence (P16753 whole entry): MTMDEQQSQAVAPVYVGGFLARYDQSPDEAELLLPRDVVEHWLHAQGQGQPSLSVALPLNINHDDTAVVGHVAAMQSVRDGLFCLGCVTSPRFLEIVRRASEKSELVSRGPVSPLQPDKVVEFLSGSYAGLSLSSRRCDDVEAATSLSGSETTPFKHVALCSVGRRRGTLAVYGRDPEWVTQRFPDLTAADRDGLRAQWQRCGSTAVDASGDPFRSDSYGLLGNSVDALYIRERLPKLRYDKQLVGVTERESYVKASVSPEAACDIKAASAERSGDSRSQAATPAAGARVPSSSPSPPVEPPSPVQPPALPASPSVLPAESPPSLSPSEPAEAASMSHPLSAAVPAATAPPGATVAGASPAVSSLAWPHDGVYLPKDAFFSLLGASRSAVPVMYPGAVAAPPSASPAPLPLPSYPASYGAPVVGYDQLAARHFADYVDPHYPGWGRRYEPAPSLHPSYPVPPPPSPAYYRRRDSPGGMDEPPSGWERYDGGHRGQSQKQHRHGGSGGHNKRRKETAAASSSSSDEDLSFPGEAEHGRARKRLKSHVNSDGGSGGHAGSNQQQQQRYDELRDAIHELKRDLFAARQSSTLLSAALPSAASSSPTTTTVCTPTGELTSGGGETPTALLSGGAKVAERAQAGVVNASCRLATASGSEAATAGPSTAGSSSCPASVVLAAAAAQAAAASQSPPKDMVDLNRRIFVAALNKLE
# Summary of the method: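 Human cytomegalovirus protease inhibition was measured in a p-nitroanilide (pNA) chromogenic substrate assay. Values are reported as IC50 in μM, with Ki also given for some compounds.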
SMILES,half-life [1],IC50 [2]
CC1CC1C(=O)N1C(=O)[C@@H](C)[C@@H]2[C@@H]1CCN2C(=O)[C@@H]1CCCN1S(=O)(=O)c1cccc2c(N(C)C)cccc12 (stereo partly drawn),2.5 h,1.4 µM
C[C@@H]1C(=O)N(C(=O)C2C(C)(C)C2(C)C)[C@H]2CCN(C(=O)OCc3ccccc3)[C@H]12,33 h,> 500 µM
C[C@@H]1[C@H](C)[C@@H]1C(=O)N1C(=O)[C@@H](C)[C@@H]2[C@@H]1CCN2C(=O)OCc1ccccc1,9.8 h,72 µM
COC(=O)N1C(=O)[C@@H](C)[C@@H]2[C@@H]1CCN2C(=O)OCc1ccccc1,0.833 h,148 µM
C[C@@H]1C(=O)N(C(=O)C(C)(C)C)[C@H]2CCN(C(=O)OCc3ccccc3)[C@H]12,3.7 h,> 500 µM
C[C@@H]1C(=O)N(C(=O)C2CC2)[C@H]2CCN(C(=O)[C@@H]3CCCN3S(=O)(=O)c3cccc4c(N(C)C)cccc34)[C@H]12,5 h,
CNC(=O)N1C(=O)[C@@H](C)[C@@H]2[C@@H]1CCN2C(=O)OCc1ccccc1,> 24 h,> 500 µM
CC1CC1C(=O)N1C(=O)[C@@H](C)[C@@H]2[C@@H]1CCN2C(=O)OCc1ccccc1 (stereo partly drawn),2.6 h,16 µM
C[C@@H]1C(=O)N(S(C)(=O)=O)[C@H]2CCN(C(=O)OCc3ccccc3)[C@H]12,< 0.0833 h,~500 µM
C[C@@H]1C(=O)N(C(=O)NCc2ccccc2)[C@H]2CCN(C(=O)[C@@H]3CCCN3S(=O)(=O)c3cccc4c(N(C)C)cccc34)[C@H]12,> 33 h,6.6 µM
C[C@@H]1C(=O)N(C(=O)C2CC2)[C@H]2CCN(C(=O)OCc3ccccc3)[C@H]12,1.4 h,9 µM
C[C@@H]1C(=O)N(c2nccs2)[C@H]2CCN(C(=O)[C@@H]3CCCN3S(=O)(=O)c3cccc4c(N(C)C)cccc34)[C@H]12,> 50 h,2.1 µM
CC(=O)N1C(=O)[C@@H](C)[C@@H]2[C@@H]1CCN2C(=O)OCc1ccccc1,0.9 h,
C[C@@H]1C(=O)N(C(=O)NCc2ccccc2)[C@H]2CCN(C(=O)OCc3ccccc3)[C@H]12,12 h,250 µM
CC(=O)N1C(=O)C(C)(C)[C@@H]2[C@@H]1CCN2C(=O)OCc1ccccc1,6.5 h,> 500 µM
C[C@@H]1C(=O)N(C(=O)C2C(C)(C)C2(C)C)[C@H]2CCN(C(=O)[C@@H]3CCCN3S(=O)(=O)c3cccc4c(N(C)C)cccc34)[C@H]12,> 24 h,> 100 µM
CNC(=O)N1C(=O)[C@@H](C)[C@@H]2[C@@H]1CCN2C(=O)[C@@H]1CCCN1S(=O)(=O)c1cccc2c(N(C)C)cccc12,12 h,22 µM
COP(=O)(OC)N1C(=O)[C@@H](C)[C@@H]2[C@@H]1CCN2C(=O)OCc1ccccc1,> 24 h,> 500 µM
C[C@@H]1C(=O)N(c2ccc([N+](=O)[O-])cc2)[C@H]2CCN(C(=O)[C@@H]3CCCN3S(=O)(=O)c3cccc4c(N(C)C)cccc34)[C@H]12,,41 µM
C[C@@H]1C(=O)N(c2nccs2)[C@H]2CCN(C(=O)OCc3ccccc3)[C@H]12,44 h,~500 µM
C[C@@H]1C(=O)N(c2ccc([N+](=O)[O-])cc2)[C@H]2CCN(C(=O)OCc3ccccc3)[C@H]12,40 h,~500 µM
C[C@@H]1[C@H](C)[C@@H]1C(=O)N1C(=O)[C@@H](C)[C@@H]2[C@@H]1CCN2C(=O)[C@@H]1CCCN1S(=O)(=O)c1cccc2c(N(C)C)cccc12,20 h,5.1 µM
C[C@@H]1C(=O)N(c2ccc([N+](=O)[O-])cc2[N+](=O)[O-])[C@H]2CCN(C(=O)OCc3ccccc3)[C@H]12,> 24 h,~500 µM
